From the EternaBench riboswitch data

Test system: MS2 coat protein
Assay: apparent Kd, MS2 coat protein; higher = weaker binding; RNA-MaP array; tryptophan 2.4 mM where present
How it was run: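 Green signal from SNAP-549-labelled MS2 coat protein was normalised to red-channel RNA signal and to the median Fmax of control clusters. The protein was titrated from 0.7 or 1.5 nM, doubling to 3 µM, without and then with constant ligand, over designs transcribed by stalled E. coli RNA polymerase on Illumina sequencing-chip clusters, in 100 mM Tris-HCl pH 7.5, 80 mM KCl, 4 mM MgCl2, BSA, DTT, yeast tRNA and Tween-20. The apparent Kd is the median of filtered per-cluster binding-curve fits.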

[1] = designed as: OFF switch for tryptophan, no ligand
[2] = ligand present: tryptophan, designed as: OFF switch for tryptophan
[3] = designed as: ON switch for tryptophan, no ligand
[4] = ligand present: tryptophan, designed as: ON switch for tryptophan

| Sequence | apparent Kd [1] | apparent Kd [2] | apparent Kd [3] | apparent Kd [4] |
| --- | --- | --- | --- | --- |
| GGAUAGGACACGGCCGCCACUACCUAGGAUACUAGAAACAUUUCCUCACAUGAGGAUCACCCAUGUAGGACCGGGUGUCCUAUCG | 273 nM | 115 nM | – | – |
| AGACUGUAAAGUCUACCGGUCAACAAUAAUCGAGGACCGGUACGGCCGCCACUCGAUGUGAUAUACACAUGAGGAUCACCCAUGU | – | – | 16.2 nM | 15.5 nM |
| UUUAUUAUUGACUCGUUUUGGUAUUAAGAACGAGGACCGGUACGGCCGCCACUCGUGAUAUACAUGAGGAUCACCCAUGUUAGCA | – | – | 15.1 nM | 15.5 nM |
| AUGGUAAGAACAUGAGGAUCACCCAUGUGACGAGGACCGGUACGGCCGCCACUCGUACCUUAGUCGUCGAACAGAGGAUUCAUGU | – | – | 89.2 nM | 66 nM |
| CGUAGUAUCAGACAUGAGGAUCACCCAUGUCGAGGACCGGUACGGCCGCCACUCGGCAGUUUGCGUCCUCAGGUACUCCAGGUAA | 15.9 nM | 18.8 nM | – | – |
| AGAGCAUUGACGGCCGCCACUUAUGUCACAUGAGGAUCACCCAUGUGAUGGGUGAUAGCCCGGUUGAGGACCGGGUCAAUGCUCA | – | – | 12.7 nM | 17.9 nM |
| CCACUUUCUUUUAUCUUUCUUUCUUUGUUACGAGGACCGGUACGGCCGCCACUCGUGGUGUGUGGUACAUGAGGAUCACCCAUGU | – | – | 23.7 nM | 22.4 nM |
| GUUUUAUACUCGGCCGCCACUGAGAGAGUCAUGUAAACAUGAGGAUCACCCAUGUAAUAUAUAUACAGGACCGGGAGUAGGGUAA | 12.9 nM | 15.4 nM | – | – |
| AUACAUGAGGAUCACCCAUGUCCUCGUGAUCGAGGACCGGUACGGCCGCCACUCGGUCCUCGCGAGGAGGAGUCAAAGACUCCUA | – | – | 178 nM | 128 nM |
| CACGAAAGAUCGGCCGCCACUAACCUGUGUGUACUAGCACAUGAGGAUCACCCAUGUUCUUGCGUUAGGACCGGGAUUGAGCGUG | 23 nM | 21.7 nM | – | – |
| CGAUAUAAGACGGCCGCCACUAUUAAGUAACAAAAUAAACAUGAGGAUCACCCAUGUACAUGGGAUAGGACCGGGUCCAAUAACG | – | – | 163 nM | 76.9 nM |
| UGGGUACCGACGGCCGCCACUGAAUAUAGACAUGAGGAUCACCCAUGUAGAGAUCCUAGAAUAAACAGGACCGGGUCUGGUGCUA | 220 nM | 362 nM | – | – |
| AAUUAUCAGUCGGCCGCCACUGACACAUGAGGAUCACCCAUGUAACAUGGGUAAAAUUAACUGAACAGGACCGGGACAAAGGCUA | 378 nM | 499 nM | – | – |
| AUCAUAAUAGCCUCGUGUAAUUAAAUGGAACGAGGACCGGUACGGCCGCCACUCGAUAUAAACAUGAGGAUCACCCAUGUAAGCA | 65.5 nM | 58.3 nM | – | – |
| CCUCAUGAACAUGAGGAUCACCCAUGUACACGAGGACCGGUACGGCCGCCACUCGAAUAACCUAAAUAUAAAUAAUAAUAAUAGG | 15.8 nM | 43 nM | – | – |
| AUAAAUGGGUUAAUUAGUUUUAGGUCCAGUCGAGGACCGGUACGGCCGCCACUCGUCCCAAGUUACAUGAGGAUCACCCAUGUUA | 46.6 nM | 67.5 nM | – | – |
| AUAAAUAAUAAAUAAGAUAAAAUGGGUGAACGAGGACCGGUACGGCCGCCACUCGGACAUGAGGAUCACCCAUGUCCAUGUGAAA | 20.2 nM | 27.6 nM | – | – |
| GGUUGGUCCUCACAUGAGGAUCACCCAUGUCGAGGACCGGUACGGCCGCCACUCGAUUGUACCAGGGCUUAAGAGCCUAUGAGCA | 11.1 nM | 8.44 nM | – | – |
| UAUAUAUAUCACUAACUGUUCUUGAGGUCUCGAGGACCGGUACGGCCGCCACUCGUACCGCCUCACAUGAGGAUCACCCAUGUCC | 63 nM | 59.1 nM | – | – |
| GUACACUAGUCGGCCGCCACUGUUACAUGAGGAUCACCCAUGUAGGAUCACCCAUGACAUGAGGAUAGGACCGGGACGCAUGAGG | 45 nM | 41.3 nM | – | – |
| AAUACAGUGUCGGCCGCCACUGAAACAUGACAUGAGACAUGAGGAUCACCCAUGUACAUAAUAAACAGGACCGGGACCCAUGUAU | – | – | 37.9 nM | 15.5 nM |
| GUUAUAUGAAAACAUAUAACAGUGGGUGAACGAGGACCGGUACGGCCGCCACUCGGACAUGAGGAUCACCCAUGUCCAUGUGAAA | 15.8 nM | 41.4 nM | – | – |
| UAAGUUAGGGCGGCCGCCACUCGAACAUGAGGAUCACCCAUGUAAAUUAAUUAAAGGACAUGAAUGAGGACCGGGCCAAGUUAGA | – | – | 15.7 nM | 13.4 nM |

| Sequence | apparent Kd [1] | apparent Kd [2] | apparent Kd [3] | apparent Kd [4] |
| --- | --- | --- | --- | --- |
| AGAUUCGACACGGCCGCCACUCGUGACAGAUUUCGCAGUGGUCAACAUGAGGAUCACCCAUGUCUGAGGACCGGGUGUUGAGUCU | 33.5 nM | 474 nM | – | – |
| GUGAGCGCCGAACAUCGCUGGUCCUCUAUCCGAGGACCGGUACGGCCGCCACUCGACAUGAGGAUCACCCAUGUUGGCACUGGCG | 9.37 nM | 10.7 nM | – | – |
| UUCUACGGCGAUCUGGGUUUACCAGAUCGACGAGGACCGGUACGGCCGCCACUCGUGUUUCUUUAACAUGAGGAUCACCCAUGUA | – | – | 48 nM | 22.4 nM |
| UAUAUAUACUCGGCCGCCACUGAGAGAGUCAUGUAAACAUGAGGAUCACCCAUGUAAUAUAUAUACAGGACCGGGAGUAUAUGAA | 15.3 nM | 13.6 nM | – | – |
| AAUAAGAUCCUCAUGUGAGUCGUACCAUAACGAGGACCGGUACGGCCGCCACUCGAACAUGAGGAUCACCCAUGUAGGUACGACA | – | – | 118 nM | 176 nM |
| GGGUGGUAGGCGGCCGCCACUGAUUUUCAUUCCUAGAUGACAUGAGGAUCACCCAUGUUUAUGGGCAGGACCGGGCCUGCUGUGG | – | – | 62.7 nM | 55.7 nM |
| GGACUCGUCACGGCCGCCACUGCGGUGGUGUGACAUGAGGAUCACCCAUGUUGUCAUGCGGCCCUUAGGACCGGGUGUCGCUUCC | 169 nM | 198 nM | – | – |
| AGUUUAGACACGGCCGCCACUCGUGACAGAUUUCGCAGUGGUCUACAUGAGGAUCACCCAUGUCUGAGGACCGGGUGUUGAGUUU | 144 nM | 433 nM | – | – |
| AUCUUUGACGAUCUGGGAAAACCAGAUCGGCGAGGACCGGUACGGCCGCCACUCGUGUAUAAUAUACAUGAGGAUCACCCAUGUA | – | – | 40.4 nM | 29.6 nM |
| UCUGUUUGCUUUGUUUGUUUCUUCUUUGAGCGAGGACCGGUACGGCCGCCACUCGGGUUACAUGAGGAUCACCCAUGUGGUUUCU | – | – | 98.9 nM | 57.8 nM |
| GAGAGAGGAGUGCGGCGUGUUCCGCUCCGUCGAGGACCGGUACGGCCGCCACUCGACAUGAGGAUCACCCAUGUCCUCUCUCGCG | 31.3 nM | 13.8 nM | – | – |
| AAUAAUAGGUGAUCUUGAGUCGUACCGUAACGAGGACCGGUACGGCCGCCACUCGAACAUGAGGAUCACCCAUGUAUGUAUGAUA | – | – | 90 nM | 117 nM |
| GCUGCAGCUACGGCCGCCACUGUUACGUGAGACAUGAGGAUCACCCAUGUUGAUGUUUUACAGAAUAGGACCGGGUAGUUGUAGU | 9.07 nM | 10.2 nM | – | – |
| GUCCUCAUGACGGCCGCCACUACACAUGAGGAUCACCCAUGUAAUGAUCCCUUAAAUGAUAAUAGUAGGACCGGGUCACUGUAAG | – | – | 457 nM | 699 nM |
| UCGUGUCUAUUGGUUUAGCUUUAAUCGUUACGAGGACCGGUACGGCCGCCACUCGAUUUAACAUGAGGAUCACCCAUGUACUCUC | 19 nM | 21.2 nM | – | – |
| UCGUUUUAGUCGGCCGCCACUGGUCUCAUGUUCAACAUGAGGAUCACCCAUGUAUCUUAUUUUAACAGGACCGGGACGUAAUAGA | 50.8 nM | 19.8 nM | – | – |
| CCAUGCAGGUCGGCCGCCACUACACACAUGAGGAUCACCCAUGUAGUUACUGGGUGAAGUGGCAGUAGGACCGGGACCUGCACAU | – | – | 311 nM | 729 nM |
| CACGAAAGAUCGGCCGCCACUCAUGUUUCUUACAUGAGGAUCACCCAUGUAUUUUCUUUCUUUUAGAGGACCGGGAUCGAGCGUG | – | – | 40.8 nM | 18.4 nM |
| GGCCAUGGAAACAUGGCGGCGGCAUAAGCGCGAGGACCGGUACGGCCGCCACUCGGGCGACAUGAGGAUCACCCAUGUUCCUCAU | 317 nM | 541 nM | – | – |
| AUAAUAAUGUCGGCCGCCACUAUAAACAUGAGGAACAUGAGGAUCACCCAUGUAUGAGGAUCACCUAGGACCGGGACUAAUAUUA | 47.6 nM | 43.3 nM | – | – |
| UCAUAAGUACCGGUCCUCAGAUCCUCAUGACGAGGACCGGUACGGCCGCCACUCGAAACAUGAGGAUCACCCAUGUAAUAACAUU | 20.9 nM | 18.5 nM | – | – |
| GGGUGGUAGGCGGCCGCCACUGAUUUUUAUUUAUAGAUGACAUGAGGAUCACCCAUGUUUAUAUGCAGGACCGGGCCUGUUGUGG | – | – | 15.7 nM | 14.2 nM |
| GGGAGAUAGGCGGCCGCCACUGAUUUUCAUAUAUAUAUAACAUGAGGAUCACCCAUGUAGAUAUACAGGACCGGGCCUAUUUUUU | – | – | 17.4 nM | 16.2 nM |
